Measurements as given in ChEMBL document CHEMBL3351450 (Bioorg Med Chem, 2014).

Experiments:
[1] = Cmax in Sprague-Dawley rat at 30 mg/kg, po; assay type: ADME, organism-based; design: dose 30 mg/kg, route oral; conditions: in vivo
How it was run: (§1)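 Male SD rats, 3 per route. Oral dose given by gavage as a suspension in 0.5% Tween 80 (w/v). IV dose given via the femoral vein in DMSO/PEG-400/saline (5:65:30). Tail-vein blood drawn over 24 h and centrifuged to plasma. Parent and metabolite measured by LC–MS/MS.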

[2] = Cmax in Sprague-Dawley rat at 3 mg/kg, iv; assay type: ADME, organism-based; design: dose 3 mg/kg, route intravenous; conditions: in vivo; how it was run: as §1
[3] = Tmax in Sprague-Dawley rat at 30 mg/kg, po; assay type: ADME, organism-based; design: dose 30 mg/kg, route oral; conditions: in vivo
How it was run: (§2)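 Male SD rats, three per route. Oral gavage of a suspension in 0.5% Tween 80 (30 mg/kg). IV via femoral vein in DMSO/PEG-400/saline 5:65:30 (3 mg/kg). Tail-vein blood sampled over 24 h. Plasma stored at -20 °C and analysed by LC–MS/MS for parent and metabolite. Values reported as mean ± SD of three rats.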

[4] = Tmax in Sprague-Dawley rat at 3 mg/kg, iv; assay type: ADME, organism-based; design: dose 3 mg/kg, route intravenous; conditions: in vivo; how it was run: as §2
[5] = Half life in Sprague-Dawley rat at 30 mg/kg, po; assay type: ADME, organism-based; design: dose 30 mg/kg, route oral; conditions: in vivo; how it was run: as §1
[6] = Half life in Sprague-Dawley rat at 3 mg/kg, iv; assay type: ADME, organism-based; design: dose 3 mg/kg, route intravenous; conditions: in vivo; how it was run: as §1
[7] = AUC (0 to infinity) in Sprague-Dawley rat at 30 mg/kg, po; assay type: ADME, organism-based; design: time infinity, dose 30 mg/kg, route oral; conditions: plasma; how it was run: as §1
[8] = AUC (0 to infinity) in Sprague-Dawley rat at 3 mg/kg, iv; assay type: ADME, organism-based; design: dose 3 mg/kg, route intravenous, time infinity; conditions: plasma; how it was run: as §1
[9] = Metabolic stability in human liver S9 fraction assessed as compound remaining at 1 uM after 5 mins by LC-MS/MS analysis; assay type: ADME, subcellular; conditions: read-out: Stability
[10] = Metabolic stability in human liver S9 fraction assessed as compound remaining at 1 uM after 15 mins by LC-MS/MS analysis; assay type: ADME, subcellular; conditions: read-out: Stability
[11] = system: Liver; test: Intrinsic clearance in human liver S9 fraction; assay type: ADME, subcellular
[12] = Oral bioavailability in Sprague-Dawley rat at 30 mg/kg; assay type: ADME, organism-based; conditions: in vivo; how it was run: as §2

| SMILES | remaining at 5 min, 1 µM [9] | remaining at 0.25 h, 1 µM [10] | CLint [11] | also measured |
| --- | --- | --- | --- | --- |
| Nc1onc(-c2ccc(F)cc2)c1-c1ccncn1 | – | – | – | Cmax [1]: 136 ng/mL; Cmax [2]: 744 ng/mL; Tmax [3]: 200 min; Tmax [4]: 30 min; half-life [5]: 58.8 min; half-life [6]: 25.7 min; AUC(0-inf) [7]: 760 ng·h/mL; AUC(0-inf) [8]: 924 ng·h/mL |
| O=C(Cc1ccccc1Cl)Nc1onc(-c2ccc(Cl)cc2)c1-c1ccncn1 | 96.6% | – | – | – |
| Fc1ccc(-c2n[nH]c(CCCc3ccccc3)c2-c2ccncc2)cc1 | 81.5% | 50.3% | 81.8 µL/min/mg | – |
| Cc1cc(-c2noc(NC(=O)Cc3ccccc3C)c2-c2ccncn2)ccc1F | 52.6% | – | – | – |
| Cc1cccc(-c2noc(NC(=O)Cc3ccccc3Cl)c2-c2ccncn2)c1 | 21.2% | – | – | – |
| O=C(Cc1c(F)cccc1Cl)Nc1onc(-c2ccc(F)cc2)c1-c1ccncn1 | 16.1% | – | – | Cmax [1]: 0.88 ng/mL; Cmax [2]: 363 ng/mL; Tmax [3]: 200 min; Tmax [4]: 4.8 min; half-life [5]: 1120 min; half-life [6]: 28.4 min; AUC(0-inf) [7]: 23.7 ng·h/mL; AUC(0-inf) [8]: 505 ng·h/mL; bioavailability [12]: < 1% |
| Cc1ccc(C)c(CC(=O)Nc2onc(-c3ccc(F)cc3)c2-c2ccncn2)c1 | 53.9% | – | – | – |
| O=C(Cc1ccccc1Cl)Nc1onc(-c2ccc(F)cc2F)c1-c1ccncn1 | 20.4% | – | – | – |

Now from value to molecule, other results behind:

| remaining at 5 min, 1 µM [9] | remaining at 0.25 h, 1 µM [10] | CLint [11] | SMILES | also measured |
| --- | --- | --- | --- | --- |
| 39.6% | 10.9% | – | O=C(Nc1onc(-c2ccc(F)cc2)c1-c1ccncc1)c1ccccc1 | – |
| 79.7% | 64.3% | 91 µL/min/mg | O=C(Cc1ccccc1)Nc1onc(-c2ccc(F)cc2)c1-c1ccncc1 | – |
| 5.6% | – | – | O=C(Cc1ccccc1)Nc1onc(-c2ccc(F)cc2)c1-c1ccncn1 | – |
| 90.4% | 86.2% | 40.6 µL/min/mg | O=C(Cc1ccccc1)Nc1[nH]nc(-c2ccc(F)cc2)c1-c1ccncc1 | – |
| 84.4% | 65% | 68.1 µL/min/mg | Cn1nc(NC(=O)Cc2ccccc2)c(-c2ccncc2)c1-c1ccc(F)cc1 | – |
| 92.4% | 82.5% | 31.6 µL/min/mg | CC(=O)Nc1onc(-c2ccc(F)cc2)c1-c1ccncc1 | – |
| 32.1% | 27.9% | 455 µL/min/mg | O=C(CCc1ccccc1)Nc1onc(-c2ccc(F)cc2)c1-c1ccncc1 | – |
| 10% | – | – | O=C(Cc1ccccc1F)Nc1onc(-c2ccc(F)cc2)c1-c1ccncn1 | – |
| 50.7% | 28.5% | 272 µL/min/mg | O=C(CCCc1ccccc1)Nc1onc(-c2ccc(F)cc2)c1-c1ccncc1 | – |
| 5.8% | – | – | O=C(Cc1ccccc1Cl)Nc1onc(-c2ccc(F)cc2)c1-c1ccncn1 | – |
